Compound activity (PubChem)
Hits are enriched below; roughly 4.3% of the tested compounds scored in any of these assays.
FLuc act counter: FLuc activators, initial screening, artefact control for FLuc-dependent activation tests, biochemical, ATPlite luminescence. Luciferin 4-monooxygenase (Photinus pyralis), P08659. ATPlite luciferase biochemical, 10 min; 0 = ATP-free wells, 1 = DMSO control. activation factor at 10 µM. 200,000 tested, under 10 active;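 active means luciferase activation factor, scaled between plate controls, of at least 2 with compound at 10 µM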
Target sequence (P08659 whole entry, looked up): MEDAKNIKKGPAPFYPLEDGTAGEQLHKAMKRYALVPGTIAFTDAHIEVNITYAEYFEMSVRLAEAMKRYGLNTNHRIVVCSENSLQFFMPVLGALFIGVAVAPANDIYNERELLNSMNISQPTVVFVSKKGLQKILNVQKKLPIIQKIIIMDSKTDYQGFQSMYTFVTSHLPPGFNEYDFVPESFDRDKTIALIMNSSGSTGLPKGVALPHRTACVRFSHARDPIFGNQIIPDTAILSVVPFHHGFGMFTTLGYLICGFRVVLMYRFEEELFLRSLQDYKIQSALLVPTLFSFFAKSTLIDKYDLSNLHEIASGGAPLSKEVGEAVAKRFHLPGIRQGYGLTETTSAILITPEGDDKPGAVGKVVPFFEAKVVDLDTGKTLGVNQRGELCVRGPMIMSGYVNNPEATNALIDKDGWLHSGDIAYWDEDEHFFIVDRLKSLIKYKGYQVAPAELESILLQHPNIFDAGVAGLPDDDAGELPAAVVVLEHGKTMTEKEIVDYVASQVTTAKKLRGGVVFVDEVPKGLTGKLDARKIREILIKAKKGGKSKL
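Assay system: Luciferase/luciferin detection reagent, cell-free biochemical luciferase assay / Also added: ATP substrate / Schedule: 10 min at ambient temperature / Measured by: luminescence measurement of luciferase light output / Benchmarks: low control with PBS replacing ATP, high control enzyme plus ATP without compound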
SDO1 yeast rescue: growth rescue of sdo1-depleted yeast, primary screen, S. cerevisiae, bone marrow failure model | S. cerevisiae sdo1-depleted JHY4D growth rescue, OD600 30 h; hits give high values; pdr5 snq2 efflux-pump mutant strain | z-score at 10 µM | 140,000 tested, 0.21% active;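 active means z-score above 3 at both the 24 hr and the 30 hr optical density reads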;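 further: z-score against mean and SD of all compound wells on the same plate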
FLuc inh counter: firefly luciferase enzyme inhibitors, primary screen, artefact control for luciferase-based inhibitor screens, biochemical, luminescence, ATPLite; inhibition, % at 10 µM; 10 min; Luciferin 4-monooxygenase (Photinus pyralis), P08659; AID 1006, 2008; 200,000 tested, 1.5% active;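 active means inhibition above about 50% when tested at 10 µM, limit read from the data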
APP 5'UTR act: activators of APP 5'UTR luciferase reporter, primary screen, SH-SY5Y cells. SH-SY5Y APP 5'UTR luciferase reporter, luminescence; zero percent = DMSO vehicle wells. activation, % at 2 µM. 190,000 tested, 1% active. AID 1276, 2008;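 active means activation above a set limit, based on mean plus 3 SD of controls, cut at about 140% in these data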
STAT1 act: STAT1 signaling activators, primary screen, cell-based, HTS, luciferase reporter; 200,000 tested, 2.6% active; AID 932, 2007; activation (% of control), % at 5.5 µM; NIH 3T3 STAT1-luciferase reporter, IFN-gamma, luminescence; 100% = IFN-gamma alone, no compound;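 active means activation above the screen-wide mean activation plus 3 SD, cut at about 130% in these data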;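 further: raw ratio to IFN-gamma control signal so 100% means no change and 0% no light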
NF-kB neuron act: activators of NF-kB expression in neurons, primary screen, cell-based, HTS | human neuronal cells, NF-kB reporter expression; hits give high values | fold change at 12.5 µM | 190,000 tested, 1.6% active | AID 1239, 2008; in the data active means fold change above about 3.3
sdo1 rescue conf: SDO1-depleted yeast growth rescue, concentration-response, diseases of bone marrow failure, JHY4D, OD600; shares compounds with SDO1 yeast rescue; S. cerevisiae JHY4D (SDO1-depleted) growth rescue, 30 h; hits give high values; efflux-deficient strain, SNQ2 and PDR5 mutated; OD recovery (test concentration not listed); 440 tested, 44% active; AID 949, 2007;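 active means yeast growth recovered at 30 hours, either rising with dose fitted slope above 0.001 or with average optical density gain above 0.07, some results past the limit were not filed as active; inactive means growth falling with dose or no effect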;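 further: gain in OD600 from 0 h to 30 h averaged across all seven doses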
Active calls of the source: *; / = no result shown.

SMILES	FLuc act counter	SDO1 yeast rescue	FLuc inh counter	APP 5'UTR act	STAT1 act	NF-kB neuron act	sdo1 rescue conf
CCOC(=O)C1(CCCc2ccccc2)CCN(C(=O)CN2CCOC2=O)CC1	1	/	-1	-5	102	1.2	/
CC(C)(C)c1ccc(S(=O)(=O)N2CCN(c3ncccn3)CC2)cc1	1.1	/	-11	7	101	1	/
COc1ccc(CNC(=O)Cn2cc3c(n2)CCCCC3)cc1	1	1.2	-3	5	99	0.9	/
COc1ccccc1OCC(=O)NNC(=O)c1ccoc1C	1	5.1*	2	2	102	1.2	0.034
Cc1ccc(N(CC(=O)O)S(C)(=O)=O)cc1	1	/	-1	4	99	0.97	/
Cn1c(N)c(C(=O)c2cc(-c3ccncc3)nc3ccccc23)c(=O)n(C)c1=O	0.8	/	19	-6	94	1.1	/
CCOC(=O)c1sc2nc3c(SCC(=O)O)cc(C(=O)c4cc(F)ccc4O)cn3c(=O)c2c1C	0.5	3.1*	51*	22	114	1	0.069
CCc1ccccc1NC(=O)CC(O)(C(=O)OC)C(F)(F)F (configuration not stated)	1.2	3.1*	-20	-9	105	1.1	0.066
O=C(NNC(=O)c1ccccc1Br)c1ccc(Cl)cc1	0.9	0.42	10	1	108	1.6	/
Cc1cc(NC(=O)CSc2nc3c(c(-c4cccnc4)c2C#N)CCC3)no1	1.2	0.09	-20	7	101	1.7	0.069
Cc1ccc(CO/N=C\Cc2snc(Sc3ncc(C(F)(F)F)cc3Cl)c2C#N)cc1	1.1	3.7*	-12	-6	101	0.9	0.049
CCOC(=O)C1(CCc2ccccc2)CCN(Cc2cccc3nccnc23)CC1	1	/	-3	-22	82	1.2	/
CCOC(=O)c1sc(=S)n(-c2ccccc2)c1N	1.1	4*	-6	4	95	0.98	0.056
CCOc1cc(N2CCOCC2)c(OCC)cc1NC(=O)CN1CCN(Cc2ccc3c(c2)OCO3)CC1	1.1	/	-7	-2	104	0.63	/
COc1ccc(Cl)cc1C(=O)Nc1nnn(C)n1	1.1	2.3	-6	4	100	1.1	0.071
O=S(=O)(CCN(CCS(=O)(=O)C(F)(F)F)CC1CCCO1)C(F)(F)F (configuration not stated)	1	-1.2	-4	2	104	0.89	/
Cc1ccccc1NC(=O)C1CC(=O)N(Cc2ccccc2)C1 (configuration not stated)	1	/	-2	9	97	1.1	/
CCOC(=O)c1nonc1NC(C)=O	1.1	0.54	-7	-14	93	0.97	/
O=[N+]([O-])c1ccc(N/N=C\c2ccccc2OCc2ccccc2)cc1	1	1.8	-4	-11	94	0.99	0.06
Cc1nc([N+](=O)[O-])c(C(=O)OCc2ccc(C#N)cc2)n1C	1	/	-1	0	104	1	/
COc1ccc(CCNC(=O)CO/N=C/c2cc3c(cc2Br)OCO3)cc1OC	1	/	-2	1	94	1.1	/
CN(C(=O)COc1ccccc1C(=O)NCCOc1ccccc1)c1ccccc1	1	-0.53	-4	-13	83	0.22	/
CCOc1ccc(NC(=O)CC(c2ccccc2)c2ccc(F)cc2)cc1 (configuration not stated)	1	-1.2	-4	5	101	1.3	/
CCOC(=O)[C@@H]1C(c2c(OC)cc(OC)cc2OC)=NO[C@@H]1C(=O)OCC	1.1	6*	-5	-4	100	1.3	0.071*
COCCn1c(SCC#N)nnc1-c1ccc(OC)cc1	1	9*	-3	-22	102	0.93	0.058
SMILES	FLuc act counter	SDO1 yeast rescue	FLuc inh counter	APP 5'UTR act	STAT1 act	NF-kB neuron act	sdo1 rescue conf
COc1ccc(OCC(=O)Nc2cccc(NC(=O)COc3ccc(OC)cc3)n2)cc1	0.9	3.1*	11	18	98	1.2	0.067
CC12CCC(c3c1nc1ccccc1[n+]3[O-])C2(C)C (configuration not stated)	1.1	5.4*	-6	-25	101	1.5	0.08*
CN(C)c1oc(-c2ccccc2)nc1C#N	1	0.95	-3	-7	104	1.2	/
CCOC(=O)c1sc2nc3n(c(=O)c2c1C)CCC(C)CC3 (configuration not stated)	1	4*	-5	33	117	1.6	0.065
COc1cccc(-n2c(CCn3nc(C)c([N+](=O)[O-])c3C)n[nH]c2=S)c1	1	3.2*	-5	-3	100	1.1	0.038
CCOC(=O)c1cc2[nH]c3ccccc3c2[n+](-c2ccc([N+](=O)[O-])cc2)c1N	1.1	1.4	-6	-2	100	1.3	/
N#Cc1nc(-c2cccc3ccccc23)oc1NCCN1CCCCC1	1	11*	-1	5	106	1.1	0.097*
CC(C)NC(=O)CSCc1cccc(Br)c1	1	5.2*	-3	15	106	1.2	0.064
O=C(OCC(CO)OC(CO)n1ccc(=O)[nH]c1=O)c1ccccc1 (configuration not stated)	1	7.7*	-1	-3	108	0.97	0.06
CCCCCN1C(=O)Cn2c(nc3ccccc3c2=O)C1C (configuration not stated)	1.1	/	-8	3	100	0.9	/
O=C(CN1CCc2ccccc2C1)c1cccs1	1	5.6*	-3	4	108	1	0.096*
COc1ccc(NC(=O)CSc2nccc(C)n2)cc1	1.1	1.9	-6	-2	95	1.1	0.036
COc1ccc(OC)c(C2=NOC(C(=O)NCc3ccco3)C2)c1 (configuration not stated)	1	7.6*	0	0	94	0.82	0.036
COc1ccc(NS(=O)(=O)c2ccc(NS(=O)(=O)c3ccc(C)cc3)cc2)nn1	1	0.4	-4	11	99	1.1	/
